Test results taken from ChEMBL document CHEMBL1142736, “Synthesis of novel diarylpyrimidine analogues and their antiviral activity against human immunodeficiency virus type 1” (J Med Chem, 2005).

Key:
[1] = tested on: Human immunodeficiency virus 1; assay: Effective concentration for the inhibition of wild type human immunodeficiency virus type 1 LAI strain; assay type: functional, organism-based
[2] = tested on: Human immunodeficiency virus 1; assay: Effective concentration against human immunodeficiency virus type 1 mutated at 100I; assay type: functional, organism-based
[3] = tested on: Human immunodeficiency virus 1; assay: Effective concentration against human immunodeficiency virus type 1 mutated at 103N; assay type: functional, organism-based
[4] = Cytotoxic concentration against wild type human immunodeficiency virus type 1 […] strain; settings: Human immunodeficiency virus 1
In short: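 MT-4 cells, 30,000 cells/well, were mock-infected (virus at 200-250 CCID50/well for the infected wells) and exposed to a range of compound concentrations. Plates were held at 37 °C with 5% CO2.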

[5] = tested on: Human immunodeficiency virus 1; assay: Effective concentration against human immunodeficiency virus type 1 mutated at 227C; assay type: functional, organism-based
[6] = tested on: Human immunodeficiency virus 1; assay: Effective concentration against human immunodeficiency virus type 1 mutated at 227L+106A; assay type: functional, organism-based
[7] = tested on: Human immunodeficiency virus 1; assay: Effective concentration against human immunodeficiency virus type 1 mutated at 188L; assay type: functional, organism-based
[8] = tested on: Human immunodeficiency virus 1; assay: Effective concentration against human immunodeficiency virus type 1 mutated at 181C; assay type: functional, organism-based
[9] = tested on: Human immunodeficiency virus 1; assay: Ratio of CC50 and EC50 against wild type human immunodeficiency virus type 1 LAI strain; assay type: functional
[10] = tested on: Human immunodeficiency virus 1; assay: Effective concentration against human immunodeficiency virus type 1 mutated at 100I+103N; assay type: functional, organism-based
[11] = tested on: Human immunodeficiency virus 1; assay: Effective concentration against human immunodeficiency virus type 1 mutated at 103N+181C; assay type: functional, organism-based
[12] = tested on: Human immunodeficiency virus 1; assay: Effective concentration against human immunodeficiency virus type 1 mutated at 103N+181C; ND:Not determined; assay type: functional, organism-based

Row | Structure (SMILES) | EC50 [1] [nM] | EC50 [2] [nM] | EC50 [3] [nM] | CC50 [4] [nM] | EC50 [5] [nM] | EC50 [6] [nM] | EC50 [7] [nM] | EC50 [8] [nM] | Selectivity index [9] | EC50 [10] [nM] | EC50 [11] [nM] | EC50 [12] [nM]
1 | Cc1cc(/C=C(/C#N)CC#N)cc(C)c1Nc1ccnc(Nc2ccc(C#N)cc2)n1 | 0.4 | 31.6 | 6.31 | 2000 | 12.5 | 25.1 | 31.6 | 6.31 | 5012 |  |  | 
2 | Cc1cc(/C=C\C#N)cc(C)c1Nc1ccnc(Nc2ccc(C#N)cc2)n1 | 0.6 | 6.3 | 1.6 | 30000 | 4 | 4 | 31 | 5 |  | 794 | 39.8 | 
3 | C/C(C#N)=C\c1cc(C)c(Nc2ccnc(Nc3ccc(C#N)cc3)n2)c(C)c1 | 0.8 | 0.6 | 0.6 | 20000 | 2.51 | 4 | 3.16 | 1.6 | 25000 | 7.95 | 2 | 
4 | Cc1cc(/C(Cl)=C/C#N)cc(C)c1Nc1ccnc(Nc2ccc(C#N)cc2)n1 | 4 | 2.51 | 2 | 30000 | 31.6 | 7.95 | 7.95 | 6.31 | 7500 | 31.6 | 6.31 | 
5 | C/C(C#N)=C/c1cc(C)c(Nc2ccnc(Nc3ccc(C#N)cc3)n2)c(C)c1 | 0.8 | 31.6 | 1 | 3000 | 5 | 5 | 31.6 | 4 | 3750 | > 10000 | 20 | 
6 | Cc1cc(/C=C/CC#N)cc(C)c1Nc1ccnc(Nc2ccc(C#N)cc2)n1 | 1 | 40 | 2.51 | 10000 | 40 | 50 | 20 | 31.6 | 10000 | 251 | 1 | 
7 | Cc1cc(CC(C)C#N)cc(C)c1Nc1ccnc(Nc2ccc(C#N)cc2)n1 (stereo not drawn) | 0.63 | 1 | 0.63 | 1000 | 6.31 | 3.16 | 50 | 2 | 1578 | 12.5 | 5 | 
8 | Cc1cc(-c2ccc(C#N)o2)cc(C)c1Nc1ccnc(Nc2ccc(C#N)cc2)n1 | 4 | 31.6 | 7.95 | 10000 | 31.6 | 31.6 | 31.6 | 40 | 3162 | 500 |  | 
9 | Cc1cc(COCCC#N)cc(C)c1Nc1ccnc(Nc2ccc(C#N)cc2)n1 | 0.63 | 25.1 | 3.16 | 10000 | 10 | 125 | 40 | 31.6 | 15873 |  |  | 
10 | Cc1cc(CC#N)cc(C)c1Nc1ccnc(Nc2ccc(C#N)cc2)n1 | 0.8 | 40 | 7.95 | 10000 | 10 | 125 | 25.1 | 25.1 | 12589 |  |  | 
11 | Cc1cc(CCC#N)cc(C)c1Nc1ccnc(Nc2ccc(C#N)cc2)n1 | 0.63 | 7.95 | 0.4 | 3000 | 4 | 4 | 20 | 12.5 | 4782 | 31.6 | 2.51 | 
12 | C/C(=C\C#N)c1cc(C)c(Nc2ccnc(Nc3ccc(C#N)cc3)n2)c(C)c1 | 1 | 0.8 | 1 | 30000 | 5 | 5 | 4 | 2.51 | 30000 | 2.51 | 2.51 | 
13 | Cc1cc(C#N)cc(C)c1Nc1ccnc(Nc2ccc(C#N)cc2)n1 | 0.4 | 31 | 2 | 5000 | 100 | 12.6 | 7.9 | 6.3 | 12500 | 1000 | 31 | 
14 | CC(C)Nc1cccnc1N1CCN(C(=O)c2cc3cc(NS(C)(=O)=O)ccc3[nH]2)CC1 [DELAVIRDINE] | 63.1 | 2510 | 2510 | > 20000 |  |  | 1260 | 2000 | >300 |  |  | 20000
15 | O=C1Nc2ccc(Cl)cc2[C@@](C#CC2CC2)(C(F)(F)F)O1 [EFAVIRENZ] |  | 40 | 40 | 10000 | 160 |  | 160 | 2 |  | > 10000 | 40 | 
16 | Cc1ccnc2c1NC(=O)c1cccnc1N2C1CC1 [NEVIRAPINE] | 39.8 | 316 | 6310 | 20000 |  |  | > 10000 | 10000 | >500 |  | > 10000 | 
17 | Cc1cc(/C=C/C#N)cc(C)c1Nc1ccnc(Nc2ccc(C#N)cc2)n1 [RILPIVIRINE] |  | 0.4 | 0.3 | 30000 | 2 | 1 | 2 | 1.26 |  | 7.95 | 1 | 
